Screening data deposited in PubChem by Johns Hopkins Ion Channel Center.
Only some compounds are listed: those with a hit (about 3.1% of all), similar ones and a draw of the others.
hERG rescue: shields human hERG channel from block by proarrhythmic agents. CHO-hERG, FluxOR thallium flux, dofetilide IC70 present. activation (rescue from dofetilide block), less the hit threshold, % at 10 µM. hit rate 0.51% among 310,000. AID 1511;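 active means activation above the mean of controls blocked by dofetilide plus 5 SD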;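 further: thallium influx through hERG after potassium depolarization seen as dye fluorescence rise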
KCNQ1 inh: inhibitors of human KCNQ1 potassium channel; P51787; B-score at 10 µM; CHO-K1 KCNQ1, FluxOR thallium flux fluorescence; stronger effect = higher value; hit rate 1.3% among 310,000;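 active means compounds whose thallium flux B-score, printed positive for inhibition, exceeds three library SD while starting fluorescence stays within three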;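 further: channel opened by potassium depolarization with thallium stimulus after 20 min compound exposure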
KCNK9 inh: blocks the human KCNK9 two-pore domain potassium channel; Q9NPC2; HEK293 KCNK9, FluxOR thallium flux fluorescence; stronger effect = lower value; B-score at 10 µM; hit rate 1.2% among 310,000;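 active means ratio B-score over 3 SD below the library mean, with starting fluorescence within 5 SD of its mean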;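 further: negative B-score means less thallium flux so channel inhibition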
KCNQ1 act: potentiators or activators of human KCNQ1 potassium channel; P51787; CHO-K1 KCNQ1, thallium flux FluxOR fluorescence; stronger effect = higher value; B-score at 10 µM; hit rate 0.35% among 310,000; AID 2648;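 active means fluorescence ratio B-score, a plate-corrected score, at least three library SD, with initial intensity B-score within 5 SD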
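Medium – assay buffer, equal DMSO in all wells · Material – CHO-K1 cell line with stable KCNQ1 potassium channel expression · Signal – kinetic FluxOR thallium fluorescence, 10-s 1-Hz baseline, 110-s post-stimulus read · Compound – single concentration per compound, DMSO matched to controls · Schedule – 37 °C overnight plating, 90-min dark dye load, 20-min compound pretreatment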
KCNK3 block: human KCNK3 channel inhibition, primary screen; O14649; CHO-KCNK3 thallium flux, FluxOR fluorescence; stronger effect = lower value; B-score at 10 µM; hit rate 0.84% among 340,000;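 active means B-score under library mean minus 4 SD, starting fluorescence ratio at most library mean plus 5 SD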;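 further: more negative B-score means stronger inhibition of thallium flux through KCNK3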
Target sequence (O14649 whole entry, looked up): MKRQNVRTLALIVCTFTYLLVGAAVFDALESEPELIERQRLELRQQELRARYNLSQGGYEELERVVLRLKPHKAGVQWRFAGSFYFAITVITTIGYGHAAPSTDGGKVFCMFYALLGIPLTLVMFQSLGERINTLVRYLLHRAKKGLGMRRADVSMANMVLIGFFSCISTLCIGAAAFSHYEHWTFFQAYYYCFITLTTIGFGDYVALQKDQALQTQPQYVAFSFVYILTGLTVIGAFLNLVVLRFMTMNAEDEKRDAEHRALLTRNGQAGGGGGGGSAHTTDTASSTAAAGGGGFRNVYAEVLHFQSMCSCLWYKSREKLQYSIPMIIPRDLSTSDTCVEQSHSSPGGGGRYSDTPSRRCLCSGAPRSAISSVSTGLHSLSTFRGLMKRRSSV
KCNQ1 block val: confirmation of human KCNQ1 potassium channel inhibitors. shares compounds with KCNQ1 inh. KCNQ1 cell line, FluxOR thallium flux fluorescence. inhibition, % at 10 µM. hit rate 93% among 1,600;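 active means primary screen active, with duplicate mean exceeding buffer control mean plus 3 SD of buffer wells, cut at about 28% in these data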;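 further: 0% = buffer control ratio and 100% = XE991 inhibitor control ratio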
CHO KCNQ1 ctr: KCNQ1 inhibitor counter-screen hit in parental CHO cells | shares compounds with KCNQ1 inh | parental CHO-K1, FluxOR thallium flux fluorescence ratio; stronger effect = lower value; zero means no signal rise above baseline | fluorescence ratio (Tl flux) at 10 µM | hit rate 21% among 1,600;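 active means mean of duplicate thallium-flux fluorescence ratios in parental host cells more than 5 SD below the buffer control mean, cut at about 0.38 in these data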;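 further: ratio is peak minus minimum fluorescence divided by baseline fluorescence; actives read low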
KCNQ1 APC inh: human KCNQ1 inhibition validated by electrophysiology. shares compounds with KCNQ1 inh. KCNQ1-CHO cells, automated patch clamp current. calls only at 10 µM. hit rate 20% among 490. AID 624120;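 active means KCNQ1 current drop exceeding 3 SD of negative control wells, seen in both duplicate runs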;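 further: steady state current during a 2 s step from -80 to +40 mV; negative values mean current inhibition and positive values mean potentiation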
KCNQ2 inh: KCNQ1 inhibitor that also blocks rat KCNQ2 channel | shares compounds with KCNQ1 inh | KCNQ2 cells, FluxOR thallium flux fluorescence | inhibition, % at 10 µM | hit rate 71% among 1,600 | AID 651746;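 active means mean percent inhibition of the KCNQ2 thallium signal more than 5 SD above the buffer-only control wells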;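 further: KCNQ2 expressed in CHO cells; 0% = buffer control wells and 100% = XE-991 inhibitor control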
KCNQ1-KCNE1 inh: KCNQ1 inhibitor that also blocks human KCNQ1/KCNE1 channel | shares compounds with KCNQ1 inh | hit rate 77% among 1,600 | KCNQ1/KCNE1 cells, FluxOR thallium flux fluorescence | inhibition, % at 10 µM;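 active means mean percent inhibition of duplicate wells above the buffer-only control mean plus 3 SD of those controls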;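 further: 0% = buffer only wells and 100% = XE-991 inhibitor control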
* hit, by the source's call.

CCN(c1ccc(OC)cc1)S(=O)(=O)c1cc(-c2cc(C)no2)ccc1OC was read as hERG rescue -6.6, KCNQ1 inh inactive, KCNK9 inh inactive, KCNQ1 act inactive and KCNK3 block inactive.
For Clc1ccc2nc3c4ccccc4cnn3c2c1 the results were hERG rescue -6.0, KCNQ1 inh inactive, KCNK9 inh inactive, KCNQ1 act inactive and KCNK3 block inactive.
`Cc1[nH]c2ccccc2c1C(=O)COc1ccccc1` gave hERG rescue -12.3, KCNQ1 inh 7*, KCNK9 inh inactive, KCNQ1 act inactive, KCNK3 block inactive, KCNQ1 block val 0.0, CHO KCNQ1 ctr 0.481, KCNQ2 inh 63.3%* and KCNQ1-KCNE1 inh 40.0%*.
`CC1CCN(c2nnc(-c3ccccc3)c3ccccc23)CC1` gave hERG rescue -12.8, KCNQ1 inh 6*, KCNK9 inh inactive, KCNQ1 act inactive, KCNK3 block inactive, KCNQ1 block val 92.5*, CHO KCNQ1 ctr 0.414, KCNQ1 APC inh inactive, KCNQ2 inh 90.3%* and KCNQ1-KCNE1 inh 143.0%*.
Oc1ccc(-c2n[nH]c(C(F)(F)F)c2-c2ccccc2)c(O)c1 was read as hERG rescue -20.5, KCNQ1 inh 8*, KCNK9 inh inactive, KCNQ1 act inactive, KCNK3 block inactive, KCNQ1 block val 156.0*, CHO KCNQ1 ctr 0.371*, KCNQ2 inh inactive and KCNQ1-KCNE1 inh 181.5%*.
`COc1ccc(C(=O)N2CCN(c3nc(C4CC4)nc4sc(C)c(C)c34)CC2)cc1` gave hERG rescue -10.7, KCNQ1 inh inactive, KCNK9 inh inactive, KCNQ1 act inactive and KCNK3 block inactive.
For CSCc1ccc(C(=O)OCc2nc3ccccc3s2)o1 the results were KCNK3 block inactive.
For CCOC(=O)C1C(=O)CC(C)(O)C(C(=O)OCC)C1c1ccc([N+](=O)[O-])cc1 (configuration not stated) the results were hERG rescue -2.4, KCNQ1 inh inactive, KCNK9 inh inactive, KCNQ1 act inactive and KCNK3 block inactive.
CC(NC(=S)Nc1ccc(OC(F)F)c(Cl)c1)C(C)(C)C (configuration not stated) was read as hERG rescue -16.2, KCNQ1 inh 8*, KCNK9 inh inactive, KCNQ1 act inactive, KCNK3 block inactive, KCNQ1 block val 60.5*, CHO KCNQ1 ctr 0.491, KCNQ2 inh inactive and KCNQ1-KCNE1 inh 36.0%*.
COc1ccc(Nc2cc(C(=O)N3CCc4ccccc4C3)c3ccccc3n2)c(OC)c1 was read as hERG rescue -13.6, KCNQ1 inh 7*, KCNK9 inh inactive, KCNQ1 act inactive, KCNK3 block inactive, KCNQ1 block val 135.0*, CHO KCNQ1 ctr 0.419, KCNQ1 APC inh inactive, KCNQ2 inh 129.7%* and KCNQ1-KCNE1 inh 175.5%*.
Screening COc1ccc(C(=O)C2CCCN(Cc3cc(Cl)ccc3O)C2)c(OC)c1 (configuration not stated) returned hERG rescue -13.2, KCNQ1 inh 6*, KCNK9 inh inactive, KCNQ1 act inactive, KCNK3 block inactive, KCNQ1 block val 61.5*, CHO KCNQ1 ctr 0.406, KCNQ2 inh 121.7%* and KCNQ1-KCNE1 inh 85.5%*.
For COC(=O)c1cc(OC)c(OC)cc1NC(=S)Nc1cccc(Cl)c1 the results were hERG rescue -5.5, KCNQ1 inh 7*, KCNK9 inh inactive, KCNQ1 act inactive, KCNK3 block inactive, KCNQ1 block val 59.5*, CHO KCNQ1 ctr 0.512, KCNQ2 inh inactive and KCNQ1-KCNE1 inh inactive.
`COc1ccccc1NC(=O)CSc1nc2ccccc2nc1N1CC(C)OC(C)C1` (configuration not stated) gave hERG rescue -12.1, KCNQ1 inh 8*, KCNK9 inh inactive, KCNQ1 act inactive, KCNK3 block inactive, KCNQ1 block val 85.5*, CHO KCNQ1 ctr 0.45, KCNQ2 inh 105.7%* and KCNQ1-KCNE1 inh 118.5%*.
Screening Cc1ccc(NC(=O)c2ncn(CC(=O)NCC(C)c3ccccc3)n2)cc1C (configuration not stated) returned KCNK3 block inactive.
Cc1cc(C)c(OCC(=O)OCC(=O)NCCC2=CCCCC2)c(C)c1 was read as hERG rescue -8.8, KCNQ1 inh inactive, KCNK9 inh inactive, KCNQ1 act inactive and KCNK3 block inactive.
Screening S=C(NCCc1ccccc1)NCc1cccc(Cl)c1 returned hERG rescue -5.2, KCNQ1 inh 9*, KCNK9 inh inactive, KCNQ1 act inactive, KCNK3 block inactive, KCNQ1 block val 62.0*, CHO KCNQ1 ctr 0.506, KCNQ2 inh 104.0%* and KCNQ1-KCNE1 inh 46.5%*.
For CN1/C(=C\C=C(C#N)C#N)C(C)(C)c2ccccc21 the results were hERG rescue -10.3, KCNQ1 inh 26*, KCNK9 inh inactive, KCNQ1 act inactive, KCNK3 block inactive, KCNQ1 block val active, CHO KCNQ1 ctr 0.0145*, KCNQ2 inh inactive and KCNQ1-KCNE1 inh inactive.
`Cc1cccc(C)c1-c1ccc(CN2C(CC(C)C)C(=O)N(Cc3cn(CCO)nn3)CCS2(=O)=O)cc1` (configuration not stated) gave KCNK3 block inactive.
For CC1CN(c2nc3ccccc3nc2SCC(=O)Nc2cccc(C(F)(F)F)c2)CC(C)O1 (configuration not stated) the results were hERG rescue -5.1, KCNQ1 inh 10*, KCNK9 inh inactive, KCNQ1 act inactive, KCNK3 block -14.8*, KCNQ1 block val 119.5*, CHO KCNQ1 ctr 0.399, KCNQ1 APC inh inactive, KCNQ2 inh 126.0%* and KCNQ1-KCNE1 inh 171.0%*.
For COc1ccc(C(C)=O)cc1COC(=O)CCNS(=O)(=O)c1ccc(C)c(C)c1 the results were hERG rescue -6.8, KCNQ1 inh inactive, KCNK9 inh inactive, KCNQ1 act inactive and KCNK3 block inactive.
For O=C(Nc1cc(C(F)(F)F)ccc1Cl)c1ccncc1 the results were hERG rescue -3.8, KCNQ1 inh inactive, KCNK9 inh inactive, KCNQ1 act inactive and KCNK3 block inactive.
